{
  "source": "ChEMBL document CHEMBL2331329",
  "about": "“Synthesis and biological evaluation of 2-(alkoxycarbonyl)-3-anilinobenzo[b]thiophenes and thieno[2,3-b]pyridines as new potent anticancer agents” (J Med Chem, 2013)",
  "key": {"HeLa [1]": {"tested_on": "HeLa", "assay": "Cell cycle arrest in human HeLa cells assessed as accumulation at G2/M phase at >20 nM after 24 hrs by propidium iodide staining-based flow cytometry", "format": "functional", "in_short": "(§1)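 Jurkat, HT-29 and HeLa cells in exponential growth (5 × 10^5 cells) treated 24 h at a range of concentrations. Fixed in ice-cold 70% ethanol, lysed with buffer containing RNase A and 0.1% Triton X-100, stained with propidium iodide. DNA content read by flow cytometry and the percentage of cells per cycle phase derived from DNA histograms.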"}, "HeLa [2]": {"tested_on": "HeLa", "assay": "Induction of apoptosis in human HeLa cells assessed as phosphorylated Mcl-1 at 10 nM after 48 hrs by Western Blot analysis", "format": "functional, cell-based", "in_short": "(§2)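 HeLa cells exposed to 10 or 100 nM for 24 or 48 h, washed in ice-cold PBS, lysed on ice 30 min, spun at 15000g at 4 °C. 20 μg protein run on 7.5–15% SDS–PAGE, blotted to PVDF, blocked overnight at 4 °C. Primary antibodies 2 h at room temperature, peroxidase secondary 60 min, ECL detection, β-actin reprobe as loading control.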"}, "HeLa [3]": {"tested_on": "HeLa", "assay": "Cell cycle arrest in human HeLa cells assessed as reduction in phosphorylated cdc2 Tyr15 level at 10 to 100 nM after 24 to 48 hrs by Western Blot analysis", "format": "functional, cell-based", "in_short": "as §2"}, "HeLa [4]": {"tested_on": "HeLa", "assay": "Induction of apoptosis in human HeLa cells assessed as Mcl-1 phosphorylation at 10 to 100 nM after 24 hrs by Western Blot analysis", "format": "functional, cell-based", "in_short": "as §2"}, "A549": {"tested_on": "A549", "assay": "Ratio of Combretastatin A-4 IC50 to compound IC50 for human A549 cells", "format": "functional"}, "HeLa [5]": {"tested_on": "HeLa", "assay": "Cytotoxicity against human HeLa cells after 72 hrs by MTT assay", "format": "functional, cell-based"}, "[6]": {"assay": "Selectivity ratio of IC50 for human CEM cells to IC50 for human PHA-stimulated PBL cells", "format": "ADME, cell-based", "conditions": "CEM cells and PHA-stimulated PBL cells, read-out: Ratio IC50"}, "Jurkat [7]": {"tested_on": "Jurkat", "assay": "Cell cycle arrest in human Jurkat cells assessed as accumulation at G2/M phase at >20 nM after 24 hrs by propidium iodide staining-based flow cytometry", "format": "functional", "in_short": "as §1"}, "HeLa [8]": {"tested_on": "HeLa", "assay": "Induction of apoptosis in human HeLa cells assessed as mitochondrial membrane depolarization after 24 to 48 hrs by JC-1 staining", "format": "functional, cell-based", "in_short": "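HeLa cells treated 24 or 48 h, then stained with the potentiometric dye JC-1. Proportion of cells with depolarised mitochondria read by flow cytometry. Mean ± SEM of three independent experiments.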"}, "[9]": {"assay": "Cytotoxicity against human A549-T12 cells after 72 hrs by MTT assay", "format": "functional, cell-based", "conditions": "A549, 72 h", "in_short": "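Mean ± SE of at least three independent experiments. Resistance ratio = IC50 in resistant line/IC50 in nonresistant line.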"}, "HL-60": {"tested_on": "HL-60", "assay": "Ratio of Combretastatin A-4 IC50 to compound IC50 for human HL60 cells", "format": "functional"}, "HeLa [10]": {"tested_on": "HeLa", "assay": "Cell cycle arrest in human HeLa cells assessed as accumulation at G2/M phase at 20 nM after 24 hrs by propidium iodide staining-based flow cytometry", "format": "functional", "in_short": "as §1"}, "HeLa [11]": {"tested_on": "HeLa", "assay": "Induction of apoptosis in human HeLa cells assessed as PARP cleavage at 10 nM after 24 hrs by Western Blot analysis", "format": "functional, cell-based", "in_short": "as §2"}, "HeLa [12]": {"tested_on": "HeLa", "assay": "Cell cycle arrest in human HeLa cells assessed as accumulation at G2/M phase after 24 hrs by propidium iodide staining-based flow cytometry", "format": "functional", "in_short": "as §1"}, "LoVo": {"tested_on": "LoVo", "assay": "Resistance index, ratio of IC50 for human LoVo/DX cells to IC50 for human LoVo cells", "format": "functional", "in_short": "(§3)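 MTT viability test: 8 × 10^3 cells per well settled 18 h at 37 °C, 5% CO2, then given fresh medium with compound (from 10 mM DMSO stocks, final DMSO ≤0.25%) for 72 h. […] CEMVbl-100 is a vinblastine-selected P-gp line; LoVoDoxo is grown in Ham's F12 with 0.1 μg/mL doxorubicin. Resistance index = resistant IC50/parental IC50.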"}, "HeLa [13]": {"tested_on": "HeLa", "assay": "Induction of apoptosis in human HeLa cells assessed as decrease in unphosphorylated Mcl-1 at 10 to 100 nM after 24 hrs by Western Blot analysis", "format": "functional, cell-based", "in_short": "as §2"}, "MCF7": {"tested_on": "MCF7", "assay": "Ratio of Combretastatin A-4 IC50 to compound IC50 for human MCF7 cells", "format": "functional"}, "CCRF-CEM": {"tested_on": "CCRF-CEM", "assay": "Resistance index, ratio of IC50 for human CEM/VBL100 cells to IC50 for human CEM cells", "format": "functional", "in_short": "as §3"}, "HeLa [14]": {"tested_on": "HeLa", "assay": "Induction of apoptosis in human HeLa cells assessed as survivin phosphorylation on Thr32 after 24 to 48 hrs by Western Blot analysis", "format": "functional, cell-based", "in_short": "as §2"}, "[15]": {"assay": "Antitumor activity against mouse BNL 1ME A.7R.1 cells xenografted in Balb/c mouse assessed as reduction in tumor growth at 5 mg/kg, ip QD for 7 days", "format": "functional", "set-up": "scale not given: the % may be the effect or the level left", "conditions": "route intraperitoneal", "in_short": "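Male Balb/c mice, 8 weeks old, given 10^7 syngeneic BNL 1ME A.7R.1 hepatoma cells subcutaneously in the dorsal region in 200 μL PBS. Randomised to groups of five. Dosed intraperitoneally once daily for 7 days at 5 mg/kg in 0.9% NaCl with 5% PEG 400 and 0.5% Tween 80, against vehicle and CA-4P. Tumours measured daily by caliper, V = AB2/2; body weight recorded. Mean ± SEM.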"}, "HeLa [16]": {"tested_on": "HeLa", "assay": "Induction of apoptosis in human HeLa cells assessed as ROS production at 10 to 100 nM after 24 to 48 hrs by HE staining-based flow cytometry relative to control", "format": "functional, cell-based", "in_short": "(§4)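 HeLa cells treated 24 or 48 h, then stained with H2-DCFDA or hydroethidine. ROS read by flow cytometry against untreated control. Mean ± SEM of three independent experiments.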"}, "HeLa [17]": {"tested_on": "HeLa", "assay": "Ratio of Combretastatin A-4 IC50 to compound IC50 for human HeLa cells", "format": "functional"}, "HeLa [18]": {"tested_on": "HeLa", "assay": "Induction of apoptosis in human HeLa cells assessed as reduction of Xiap expression at 10 nM after 24 hrs by Western Blot analysis", "format": "functional, cell-based", "in_short": "as §2"}, "HeLa [19]": {"tested_on": "HeLa", "assay": "Induction of apoptosis in human HeLa cells assessed as early apoptotic cells after 24 to 48 hrs by annexin V-FITC/Propidium iodide staining-based flow cytometry", "format": "functional, cell-based", "in_short": "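HeLa cells treated 24 or 48 h, then co-labelled with annexin-V–FITC and propidium iodide. Flow cytometry with 488 nm excitation and emission at 525 nm (FITC) and 585 nm (PI); early apoptotic cells counted as annexin-V+/PI−. Mean ± SEM of three independent experiments.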"}, "HT-29": {"tested_on": "HT-29", "assay": "Ratio of Combretastatin A-4 IC50 to compound IC50 for human HT-29 cells", "format": "functional"}, "HeLa [20]": {"tested_on": "HeLa", "assay": "Induction of apoptosis in human HeLa cells assessed as ROS production at 10 to 100 nM after 24 to 48 hrs by H2-DCFDA staining-based flow cytometry relative to control", "format": "functional, cell-based", "in_short": "as §4"}, "Bos taurus": {"organism": "Bos taurus", "assay": "Displacement of [3H]colchicine from bovine brain tubulin at 5 uM after 20 mins by turbidimetric analysis"}, "Jurkat [21]": {"tested_on": "Jurkat", "assay": "Cell cycle arrest in human Jurkat cells assessed as accumulation at G2/M phase after 24 hrs by propidium iodide staining-based flow cytometry", "format": "functional", "in_short": "as §1"}, "PBL": {"tested_on": "PBL", "assay": "Cytotoxicity against human PHA-stimulated PBL cells after 72 hrs by MTT assay", "format": "cell-based", "in_short": "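Peripheral blood lymphocytes from healthy donors isolated on a Lymphoprep gradient and rested overnight in RPMI-1640 with 10% FBS. Nonadherent cells at 5 × 10^5 cells/mL, with 2.5 μg/mL PHA for proliferating cultures or without it for resting ones. Compound exposure 72 h, viability by MTT. Mean ± SEM of three experiments.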"}},
  "note": "The source made the active and inactive calls. No cut-off for these calls is given here.",
  "data": [
    {"molecule": "COC(=O)c1sc2cc(OC)ccc2c1Nc1cc(OC)c(OC)c(OC)c1", "values": [
      {"measurement": "Activity", "setting": "HeLa [1]", "result": ">80", "unit": "%"},
      {"measurement": "Activity", "setting": "HeLa [2]", "result": "inactive"},
      {"measurement": "Activity", "setting": "HeLa [3]", "result": "Active"},
      {"measurement": "Activity", "setting": "HeLa [4]", "result": "Active"},
      {"measurement": "Ratio IC50", "setting": "A549", "result": 2},
      {"measurement": "IC50", "setting": "HeLa [5]", "result": 0.28, "unit": "nM"},
      {"measurement": "selectivity ratio", "setting": "[6]", "result": 2000},
      {"measurement": "Activity", "setting": "Jurkat [7]", "result": ">80", "unit": "%"},
      {"measurement": "Activity", "setting": "HeLa [8]", "result": "Dose-dependent effect"},
      {"measurement": "IC50", "setting": "[9]", "result": 12.6, "unit": "nM"},
      {"measurement": "Ratio IC50", "setting": "HL-60", "result": 2},
      {"measurement": "Activity", "setting": "HeLa [10]", "result": "Active"},
      {"measurement": "Activity", "setting": "HeLa [11]", "result": "Active"},
      {"measurement": "Activity", "setting": "HeLa [12]", "result": "Dose-dependent effect"},
      {"measurement": "Ratio IC50", "setting": "LoVo", "result": 1.3},
      {"measurement": "Activity", "setting": "HeLa [13]", "result": "Active"},
      {"measurement": "Ratio IC50", "setting": "MCF7", "result": 2},
      {"measurement": "Ratio IC50", "setting": "CCRF-CEM", "result": 0.4},
      {"measurement": "Activity", "setting": "HeLa [14]", "result": "Active"},
      {"measurement": "Activity", "setting": "[15]", "result": 68.5, "unit": "%"},
      {"measurement": "Activity", "setting": "HeLa [16]", "result": "Active"},
      {"measurement": "Ratio IC50", "setting": "HeLa [17]", "result": 2},
      {"measurement": "Activity", "setting": "HeLa [18]", "result": "Active"},
      {"measurement": "Activity", "setting": "HeLa [19]", "result": "Dose-dependent effect"},
      {"measurement": "Ratio IC50", "setting": "HT-29", "result": 2},
      {"measurement": "Activity", "setting": "HeLa [20]", "result": "Active"},
      {"measurement": "inhibition", "setting": "Bos taurus", "result": 98, "unit": "%"},
      {"measurement": "Activity", "setting": "Jurkat [21]", "result": "Dose-dependent effect"},
      {"measurement": "IC50", "setting": "PBL", "result": "> 10000", "unit": "nM"}
    ]}
  ]
}
